# Assay results published in ChEMBL document CHEMBL1153722, “Design, synthesis, and characterization of peptide-based rab geranylgeranyl transferase inhibitors” (J Med Chem, 2009).
# Square brackets hold non-standard residues; d marks the D form. Peptide text beside a SMILES is read from it. * marks the point of attachment. Hydrocinnamoyl = O=C(CCc1ccccc1)*; Undecanoyl = CCCCCCCCCCC(=O)*; pGlu = O=C1CC[C@@H](C(=O)O)N1; Ac6c = NC1(C(=O)O)CCCCC1; NHBn = c1ccc(CN*)cc1
# Biological target: not listed separately
# Experiment: Inhibition of rat recombinant Rab geranylgeranyltransferase iin presence of canine Rab7 and rat REP1 by NBD-FPP based continuous fluorimetric assay
# In short: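 Continuous fluorometric assay in 96/384-well format: 3 μM Rab7, 3 μM REP1, 9 μM NBD-FPP and 400 nM RabGGTase, with or without inhibitor. IC50 was calculated from three independent measurements.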
row,SMILES,IC50 [µM]
1,O=C(CNC(=O)[C@H](Cc1cn(C(c2ccccc2)(c2ccccc2)c2ccccc2)cn1)NC(=O)c1coc(-c2ccccc2)n1)N[C@@H](Cc1ccccc1)C(=O)O,30
2,O=C(CNC(=O)c1csc(-c2cccs2)n1)N[C@@H](Cc1ccccc1)C(=O)N[C@@H](Cc1cn(C(c2ccccc2)(c2ccccc2)c2ccccc2)cn1)C(=O)O,36
3,O=C(CNC(=O)[C@H](Cc1c[nH]cn1)NC(=O)c1coc(-c2ccccc2)n1)N[C@@H](Cc1c[nH]cn1)C(=O)O,> 50
4,CCCCCCCCCCC(=O)N[C@@H](Cc1c[nH]cn1)C(=O)N[C@@H](Cc1c[nH]cn1)C(=O)N[C@@H](Cc1ccc(O)cc1)C(=O)NCCCCN,5.2
5,O=C(CNC(=O)c1csc(-c2cccs2)n1)N[C@@H](Cc1ccccc1)C(=O)N[C@@H](Cc1c[nH]cn1)C(=O)O,41
6,CN(C(=O)[C@@H](Cc1c[nH]cn1)NC(=O)/C=C/c1ccc(-c2ccccc2)cc1)[C@H](CN[C@@H](Cc1ccc(O)cc1)C(=O)O)Cc1ccc(O)cc1,22.7
7,CC(C)(C)OC(=O)n1cnc(C[C@H](NC(=O)[C@H](Cc2ccccc2)NC(=O)CNC(=O)c2coc(-c3ccccc3)n2)C(=O)O)c1,> 50
8,Cc1nc(C(=O)NCC(=O)N[C@@H](Cc2ccccc2)C(=O)N[C@@H](Cc2cn(C(c3ccccc3)(c3ccccc3)c3ccccc3)cn2)C(=O)O)c(C)o1,46
9,Cc1nc(C(=O)NCC(=O)N[C@@H](Cc2ccccc2)C(=O)N[C@@H](Cc2c[nH]cn2)C(=O)O)c(C)o1,> 50
10,O=C(CNC(=O)c1coc(-c2ccccc2)n1)N[C@@H](Cc1ccccc1)C(=O)N[C@@H](Cc1cn(Cc2ccccc2)cn1)C(=O)O,> 50
11,O=C(CNC(=O)c1csc(-c2cccnc2)n1)N[C@@H](Cc1ccccc1)C(=O)N[C@@H](Cc1cn(C(c2ccccc2)(c2ccccc2)c2ccccc2)cn1)C(=O)O,37

# Now from value to compound:
row,IC50 [µM],SMILES
1,7.1,CCCCCCCCCCC(=O)N[C@@H](Cc1ccc(O)cc1)C(=O)N[C@@H](Cc1c[nH]cn1)C(=O)N[C@@H](Cc1ccc(O)cc1)C(=O)NCCCCN
2,> 50,O=C(CNC(=O)c1csc(-c2cccnc2)n1)N[C@@H](Cc1ccccc1)C(=O)N[C@@H](Cc1c[nH]cn1)C(=O)O
3,19,CCCCCc1ccc(CCC(=O)N[C@H](Cc2c[nH]cn2)C(=O)N(C)[C@H](CN[C@@H](Cc2ccccc2)C(=O)O)Cc2ccccc2)cc1
4,12.3,CCCCCCCCCCCOc1ccc(C(=O)N[C@@H](Cc2c[nH]cn2)C(=O)N[C@@H](Cc2ccc(O)cc2)C(=O)N[C@@H](Cc2ccccc2)C(=O)NCCCn2ccnc2)cc1
5,12.1,CCCCCCCCCCCOc1ccc(C(=O)N[C@@H](Cc2c[nH]cn2)C(=O)N[C@@H](Cc2c[nH]cn2)C(=O)N[C@@H](Cc2c[nH]cn2)C(=O)N(C)CCc2ccccn2)cc1
6,19.3,CN(C(=O)[C@H](Cc1c[nH]cn1)NC(=O)OCc1ccccc1OCc1ccccc1)[C@H](CN[C@@H](Cc1ccccc1)C(=O)O)Cc1ccc(O)cc1
7,15.6,CN(C(=O)[C@@H](Cc1c[nH]cn1)NC(=O)OCc1ccccc1OCc1ccccc1)[C@H](CN[C@@H](Cc1ccccc1)C(=O)O)Cc1ccc(O)cc1
8,11,CCCCCc1ccc(CCC(=O)N[C@H](Cc2ccc(O)cc2)C(=O)N[C@@H](Cc2ccc(O)cc2)C(=O)N[C@@H](Cc2ccccc2)C(=O)O)cc1
9,> 100,CCCCC(=O)N[C@@H](Cc1c[nH]cn1)C(=O)N[C@@H](Cc1ccccc1)C(=O)N[C@@H](Cc1ccc(O)cc1)CN(C)CCc1ccccn1
10,15.2,CCC/C=C\c1ccccc1/C=C/C(=O)N[C@H](Cc1c[nH]cn1)C(=O)N(C)[C@H](CN[C@H](Cc1ccccc1)C(=O)O)Cc1ccc(O)cc1
11,13.6,CN(C(=O)[C@H](Cc1c[nH]cn1)NC(=O)OCc1ccccc1)[C@@H](Cc1ccccc1)C(=O)N[C@H](Cc1ccc(O)cc1)C(=O)NO
12,19.1,CCCCCc1ccc(CCC(=O)N[C@H](Cc2ccc(O)cc2)C(=O)N[C@@H](Cc2ccc(O)cc2)C(=O)N[C@@H](C[Si]2(C)CCCCC2)C(=O)O)cc1
13,> 100,CCCCCCCCCCC(=O)N[C@@H](Cc1c[nH]cn1)C(=O)N[C@@H](Cc1c[nH]cn1)C(=O)N[C@@H](Cc1ccc(O)cc1)C(=O)NCCc1ccccn1
14,24,CCCCCCCCCCCOc1ccc(C(=O)N[C@@H](Cc2c[nH]cn2)C(=O)N[C@@H](Cc2c[nH]cn2)C(=O)N[C@@H](Cc2c[nH]cn2)C(=O)NCCCCN)cc1
15,11.6,CCCCCCCCCCCOc1ccc(C(=O)N[C@@H](Cc2ccc(O)cc2)C(=O)N[C@@H](Cc2ccc(O)cc2)C(=O)N[C@@H](Cc2ccc(O)cc2)C(=O)NCCCCN)cc1
16,3.9,CCCCCCCCCCC(=O)N[C@@H](Cc1ccc(O)cc1)C(=O)N[C@@H](Cc1c[nH]cn1)C(=O)N[C@@H](Cc1ccc(O)cc1)C(=O)OC (Undecanoyl-Tyr-His-Tyr-OMe)
17,26,CCCCCCCCCCCCCCC(=O)N[C@@H](Cc1c[nH]cn1)C(=O)N[C@@H](Cc1ccccc1)C(=O)N[C@@H](Cc1ccc(O)cc1)CN(C)CCc1ccccn1
18,45,O=C(CNC(=O)c1coc(-c2ccccc2)n1)N[C@@H](Cc1ccccc1)C(=O)N[C@@H](Cc1c[nH]cn1)C(=O)O
19,> 50,O=C(CNC(=O)[C@H](Cc1c[nH]cn1)NC(=O)c1coc(-c2ccccc2)n1)N[C@@H](Cc1ccccc1)C(=O)O

# Species on record: Rattus norvegicus
# Experiment: Inhibition of rat recombinant Rab geranylgeranyltransferase at 100 uM in presence of canine Rab7 and rat REP1 NBD-FPP based continuous fluorimetric assay
# In short: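 Continuous fluorometric assay in 96/384-well format: 3 μM Rab7, 3 μM REP1, 9 μM NBD-FPP and 400 nM RabGGTase, with or without inhibitor. […] IC50 was calculated from three independent measurements.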
row,SMILES,inhibition [%]
1,CC[C@H](C)[C@H](NC(=O)CCc1ccc(F)cc1)C(=O)N[C@@H](C)C(=O)N[C@@H](CCC(N)=O)C(=O)NNc1ccccc1,81
2,CC(=O)Nc1cc(C(=O)N2CCC[C@H]2C(=O)N[C@@H](C(=O)N[C@@H](CCC(=O)O)C(=O)O)C(C)C)ccc1[N+](=O)[O-],95
3,NC(=O)CC[C@H](NC(=O)[C@H](Cc1ccccc1)NC(=O)CNC(=O)CCc1ccccc1)C(=O)NCc1ccccc1 (Hydrocinnamoyl-Gly-Phe-Gln-NHBn),85
4,CC(C)(C)Oc1ccc(C[C@H](NC(=O)CNC(=O)[C@H](CCCCN)NC(=O)c2coc(-c3ccccc3)n2)C(=O)O)cc1,93
5,COC(=O)[C@H](Cc1ccc(O)cc1)NC(=O)CNC(=O)[C@H](Cc1ccc(O)cc1)NC(=O)CCc1ccc(F)cc1,90
6,C[C@@H](O)[C@H](NC(=O)/C=C/c1ccccc1)C(=O)N[C@@H](Cc1ccccc1)C(=O)N[C@@H](CCC(N)=O)C(=O)Nc1ccc(F)c(Cl)c1,91
7,O=C(/C=C/c1ccc(F)cc1)N[C@@H](CO)C(=O)N[C@@H](Cc1ccccc1)C(=O)N[C@@H](CO)C(=O)Nc1ccccc1,73
8,C[C@H](NC(=O)/C=C/c1ccc(F)cc1)C(=O)NCC(=O)N[C@@H](Cc1ccc(O)cc1)C(=O)O,76
9,COC(=O)NNC(=O)[C@H](CCC(=O)O)NC(=O)[C@H](NC(=O)[C@@H]1CCCN1C(=O)c1ccc([N+](=O)[O-])c(NC(C)=O)c1)C(C)C,101
10,COC(=O)C1(NC(=O)[C@H](CCCCN)NC(=O)[C@H](CC(C)C)NC(=O)[C@@H]2CCC(=O)N2)CCCCC1 ([pGlu]LK[Ac6c]-OMe),98
11,O=C(CNC(=O)[C@H](Cc1ccc(O)cc1)NC(=O)c1ccc(F)cc1)N[C@@H](Cc1ccc(O)cc1)C(=O)Nc1ccc(F)cc1F,98
12,O=C(CCc1ccc(F)cc1)N[C@@H](Cc1ccc(O)cc1)C(=O)NCC(=O)N[C@@H](Cc1ccc(O)cc1)C(=O)OCCCl,50
13,O=C(CNC(=O)[C@H](Cc1ccc(O)cc1)NC(=O)CCc1ccc(F)cc1)N[C@@H](Cc1ccc(O)cc1)C(=O)O,86
14,CC(C)[C@H](NC(=O)[C@@H](Cc1ccccc1)NC(=O)c1ccc(-c2ccccc2)cc1)C(=O)N[C@H](C)C(=O)N1CCC[C@H]1C(N)=O,71
15,O=C(CNC(=O)[C@@H]1CCCN1C(=O)/C=C/c1ccccc1)N[C@@H](Cc1ccccc1)C(=O)O,71
16,COC(=O)[C@H](CO)NC(=O)[C@H](Cc1ccccc1)NC(=O)[C@H](CO)NC(=O)C(Br)C(Br)c1ccc(F)cc1 (stereo partly drawn),80
17,O=C(CNC(=O)[C@H](Cc1ccccc1)NC(=O)c1coc(-c2ccccc2)n1)N[C@@H](CO)C(=O)O,106
18,C=CCCCCCCCCCOC(=O)[C@H](CO)NC(=O)CNC(=O)[C@H](CO)NC(=O)/C=C/c1ccc(F)cc1,57
19,C[C@@H](O)[C@H](NC(=O)/C=C/c1ccccc1)C(=O)N[C@@H](Cc1ccccc1)C(=O)N[C@@H](CCC(N)=O)C(=O)NC1CCCCC1,75
20,O=C(N[C@@H](CO)C(=O)N[C@@H](Cc1ccccc1)C(=O)N[C@@H](CO)C(=O)Nc1ccc(F)cc1F)C(Br)C(Br)c1ccc(F)cc1 (stereo partly drawn),94
21,CC[C@H](C)[C@H](NC(=O)c1ccc(-c2ccccc2)cc1)C(=O)N[C@@H](C(=O)N[C@@H](CCC(N)=O)C(=O)OC)C(C)C,94

# Further lines, results first:
row,inhibition [%],SMILES
1,7,CCCCCCCCCCCOc1ccc(C(=O)N[C@@H](Cc2c[nH]cn2)C(=O)N[C@@H](Cc2ccc(O)cc2)C(=O)N[C@@H](Cc2ccccc2)C(=O)NCCCn2ccnc2)cc1
2,80,CCCCCCCCCCC(=O)N[C@@H](Cc1c[nH]cn1)C(=O)N[C@@H](Cc1c[nH]cn1)C(=O)N[C@@H](Cc1ccc(O)cc1)C(=O)NCCc1ccccn1
3,75,CCCCCCCCCCCOc1ccc(C(=O)N[C@@H](Cc2ccc(O)cc2)C(=O)N[C@@H](Cc2ccc(O)cc2)C(=O)N[C@@H](Cc2ccc(O)cc2)C(=O)N(C)OC)cc1
4,127,O=C(CCc1ccc(F)cc1)N[C@@H](Cc1ccc(O)cc1)C(=O)NCC(=O)N[C@@H](Cc1ccc(O)cc1)C(=O)NCc1ccccc1
5,10,CCCCCc1ccc(CCC(=O)N[C@H](Cc2cnc[nH]2)C(=O)N[C@@H](Cc2ccc(O)cc2)C(=O)N[C@@H](Cc2ccccc2)C(=O)O)cc1
6,101,CCCCCCCCCCC(=O)N[C@@H](Cc1c[nH]cn1)C(=O)N[C@@H](Cc1ccccc1)C(=O)N[C@@H](Cc1ccc(O)cc1)C(=O)NCCCn1ccnc1
7,93,CCCCCCCCCCCOc1ccc(C(=O)N[C@@H](Cc2cnc[nH]2)C(=O)N[C@@H](Cc2ccc(O)cc2)C(=O)N[C@@H](Cc2ccccc2)C(=O)NCC(O)CO)cc1 (stereo partly drawn)
